Article PMC11094421 (Clinical Cancer Research, 2024)

Legend:
[1] = test system: xenograft models of BRCA^mut high-grade serous ovarian cancer; settings: monotherapy and combination with niraparib; cited from earlier work
[2] = test system: circulating tumor DNA; assay: Molecular response in plasma ctDNA; assay type: in vivo, human
[3] = Dose-limiting toxicities, MTD and RDE; assay type: in vivo, human
Method in brief: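 Patients with metastatic or locally advanced unresectable solid tumors received test compound alone, fasting, QD from 5 mg upward, plus 2 weeks on/1 week off and 150 mg BID 4 days on/3 days off schedules. The DLT window was 21 days with a 30% target DLT rate. A Bayesian 2-parameter logistic model with overdose control and a schedule covariate gave posterior DLT probabilities (mean, percentiles). Analysis set N = 52.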

[4] = test system: immune cell subsets; assay: Immunophenotyping of whole blood by flow cytometry; assay type: in vivo, human; settings: doses ≥130 mg, on-treatment period; full recovery during treatment breaks
[5] = lartesertib, niraparib, cisplatin, gemcitabine, irinotecan; preclinical; cited from earlier work
[6] = Noncompartmental PK of tuvusertib in plasma; assay type: in vivo, human
[7] = test system: patients with advanced solid tumors; assay: Objective response according to RECIST v1.1; assay type: in vivo, human
Method in brief: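 Investigator-assessed objective response per RECIST v1.1, based on change in the sum of longest diameters of target lesions. Patients received the test compound once or twice daily on continuous or intermittent schedules.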

[8] = test system: ATM^mut non–small cell lung cancer (NSCLC) xenograft model; settings: monotherapy; Supplementary Fig. S1; cited from earlier work
[9] = test system: ARID1A^mut gastric cancer xenograft model; settings: monotherapy; Supplementary Fig. S1; cited from earlier work
[10] = Treatment-emergent adverse events, first-in-human dose-escalation study; assay type: in vivo
Method in brief: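 Safety set comprised all patients given ≥1 dose (N = 55; 5–270 mg, QD or BID schedules). TEAEs were counted from the first dose until 30 days after the last. Baseline was the last value before the first dose.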

SMILES: Cn1cncc1-c1c(F)cncc1NC(=O)c1c(N)nn2cc(F)cnc12 [Tuvusertib]
- antitumor activity [1]: antitumor activity as monotherapy and in combination with the PARP inhibitor niraparib
- Complete MRs for any mutations ([2]; ARID1A): 2/8
- Complete MRs for any mutations ([2]; ATRX): 2/5
- Complete MRs for any mutations ([2]; BRCA1/2): 2/11
- Complete MRs for any mutations ([2]; DAXX): 2/3
- MRs by tumor type ([2]; breast cancer, 1/3): 33%
- MRs by tumor type ([2]; other tumor types, 4/21): 19%
- MRs by tumor type ([2]; ovarian cancer, 5/10): 50%
- MRs observed (patients) ([2]; patients treated with more than 130 mg QD, 14/37): 38%
- patients showing a reduction in sum of tumor diameter ([2]; patients with MRs, 7/14): 50%
- patients showing a reduction in sum of tumor diameter ([2]; patients without MRs, 8/33): 24%
- MRs observed (patients) ([2]; the 10 patients who received lower doses): none
- DLT anemia requiring blood transfusion ([3]; 130 mg QD): 1/8
- DLT anemia requiring blood transfusion ([3]; 150 mg BID 4 days on/3 days off): 3/4
- DLT anemia requiring blood transfusion ([3]; 180 mg QD): 3/10
- median estimated DLT probability ([3]; 180 mg QD continuously): 23%
- upper boundary of the one-sided 95% credible interval of DLT probability ([3]; 180 mg QD continuously): 37%
- DLT anemia requiring blood transfusion ([3]; 220 mg QD 2 weeks on/1 week off): 2/6
- DLT anemia requiring blood transfusion ([3]; 270 mg QD): 1/4
- DLT upper gastrointestinal hemorrhage and decreased platelet counts (one each) ([3]; 270 mg QD): 2/4
- patients who experienced DLTs ([3]; as assessed by the SMC, observation period 21 days): Eleven
- median estimated DLT probability ([3]; intermittent 2 weeks on/1 week off schedule, no MTD formally established): < 20%
- DLTs that were events of anemia requiring blood transfusion ([3]; of eleven patients with DLTs): 10
- monocytes and NK cell subsets [4]: Transient decreases
- synergy with other DDR-targeting treatments and DNA-damaging agents [5]: pronounced synergy
- dose proportionality of exposure ([6]; 5 to 270 mg): approximately dose proportional up to 180 mg QD and slightly more than proportional at higher doses
- PK steady-state conditions achieved ([6]; cycle 1): ≤ 8 days
- half-life ([6]; human, plasma, oral): 1.2 to 5.6 h
- Tmax ([6]; human, plasma, po): 0.5 to 3.5 h
- patients with stable disease (RECIST v1.1) ([7]; 15 patients, all doses): 27%
- duration of disease stabilization ([7]; patient with unconfirmed partial response, 150 mg BID 4 days on/3 days off): 9 months
- antitumor activity [8]: antitumor activity as monotherapy
- antitumor activity [9]: antitumor activity as monotherapy
- Anemia TEAE ([10]; Any grade, all doses, N = 55): 39 (71) n (%)
- Constipation TEAE ([10]; Any grade, all doses, N = 55): 13 (24) n (%)
- Fatigue TEAE ([10]; Any grade, all doses, N = 55): 22 (40.0) n (%)
- Nausea TEAE ([10]; Any grade, all doses, N = 55): 34 (62) n (%)
- Vomiting TEAE ([10]; Any grade, all doses, N = 55): 21 (38) n (%)
- Anemia TEAE ([10]; Grade ≥3, all doses, N = 55): 20 (36) n (%)
- Constipation TEAE ([10]; Grade ≥3, all doses, N = 55): 0 n (%)
- Fatigue TEAE ([10]; Grade ≥3, all doses, N = 55): 1 (2) n (%)
- Nausea TEAE ([10]; Grade ≥3, all doses, N = 55): 0 n (%)
- Vomiting TEAE ([10]; Grade ≥3, all doses, N = 55): 3 (6) n (%)
- treatment-related AE anemia ([10]; across all dose levels): 67%
- treatment-related AE fatigue ([10]; across all dose levels): 38%
- treatment-related AE vomiting ([10]; across all dose levels): 33%
- TEAEs assessed as related to tuvusertib ([10]; all doses): 87%
- abnormal ECG readings, vital signs, high-grade laboratory abnormalities ([10]; all doses): No clinically significant abnormal ECG readings, vital signs or high-grade laboratory abnormalities were observed
- patients who experienced at least one TEAE ([10]; all doses): 95%
- Any grade ≥3 TEAE ([10]; all doses, N = 55): 26 (47) n (%)
- Any serious TEAE ([10]; all doses, N = 55): 15 (27) n (%)
- Grade ≥3 TEAE related to tuvusertib ([10]; all doses, N = 55): 19 (35) n (%)
- Serious TEAE related to tuvusertib ([10]; all doses, N = 55): 3 (6) n (%)
- TEAE leading to permanent tuvusertib discontinuation ([10]; all doses, N = 55): 3 (6) n (%)
- TEAE leading to temporary tuvusertib discontinuation ([10]; all doses, N = 55): 26 (47) n (%)
- TEAEs related to tuvusertib ([10]; all doses, N = 55): 48 (87) n (%)
- Any TEAE ([10]; all doses, N = 55, safety analysis set): 52 (95) n (%)
- constipation TEAE of any grade ([10]; at the MTD (n = 11)): 36%
- nausea TEAE of any grade ([10]; at the MTD (n = 11)): 55%
- vomiting TEAE of any grade ([10]; at the MTD (n = 11)): 36%
- grade ≥3 TEAE anemia ([10]; at the RDE): none seen
- nausea TEAE of any grade ([10]; at the RDE (n = 7)): 71%
- anemia TEAE of any grade ([10]; overall): 71%
- fatigue TEAE of any grade ([10]; overall): 40%
- grade ≥3 TEAE lymphocyte count decreased ([10]; overall): 7%
- grade ≥3 TEAE neutrophil count decreased ([10]; overall): 7%
- nausea TEAE of any grade ([10]; overall): 62%
- grade ≥3 TEAE anemia ([10]; overall, majority at doses ≥ MTD): 36%
- Grade ≥4 platelet count decreased ([10]; reported at dose levels exceeding the MTD): 4%
